Results reported in ChEMBL document CHEMBL5329211, “Selective isoxazolopyrimidine PAT1 (SLC26A6) inhibitors for therapy of intestinal disorders” (RSC Med Chem, 2023).
The source made the active and inactive calls. The rule behind the calls is not given here.

Columns and labels:
Pendrin (Homo sapiens) = target: T1, Pendrin (Homo sapiens) (UniProt O43511); test: Inhibition of SLC26A4 (unknown origin) expressed in rat FRT cells coexpressing YFP halide-sensing protein assessed as iodide-chloride exchange at 25 uM incubated for 2 sec by fluorescence quenching analysis; assay type: cell-based
T1 sequence (whole entry): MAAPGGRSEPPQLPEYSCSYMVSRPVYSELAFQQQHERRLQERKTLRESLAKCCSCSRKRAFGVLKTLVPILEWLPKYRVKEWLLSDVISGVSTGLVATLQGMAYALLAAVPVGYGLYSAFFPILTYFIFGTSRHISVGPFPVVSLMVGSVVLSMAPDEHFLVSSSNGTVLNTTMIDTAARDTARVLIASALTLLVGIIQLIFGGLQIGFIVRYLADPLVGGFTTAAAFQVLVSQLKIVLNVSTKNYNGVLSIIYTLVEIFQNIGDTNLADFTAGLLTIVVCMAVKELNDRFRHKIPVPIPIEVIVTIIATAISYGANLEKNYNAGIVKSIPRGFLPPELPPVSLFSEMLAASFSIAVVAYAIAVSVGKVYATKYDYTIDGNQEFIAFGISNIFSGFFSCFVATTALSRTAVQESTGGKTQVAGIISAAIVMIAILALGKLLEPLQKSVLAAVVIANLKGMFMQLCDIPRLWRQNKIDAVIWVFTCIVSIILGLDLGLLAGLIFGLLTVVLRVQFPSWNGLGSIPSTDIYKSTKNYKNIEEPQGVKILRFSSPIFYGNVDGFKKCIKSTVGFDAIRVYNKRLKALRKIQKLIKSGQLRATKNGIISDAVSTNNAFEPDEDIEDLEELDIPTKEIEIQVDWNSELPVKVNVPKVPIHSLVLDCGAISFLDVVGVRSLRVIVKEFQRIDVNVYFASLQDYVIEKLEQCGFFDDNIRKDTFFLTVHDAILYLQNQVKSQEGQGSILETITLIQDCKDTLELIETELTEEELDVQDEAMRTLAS

[1] = target: Solute carrier family 26 member 6 (Mus musculus) (UniProt Q8CIW6); test: Inhibition of SLC26A6 (unknown origin) expressed in rat FRT cells coexpressing YFP halide-sensing protein assessed as iodide-chloride exchange incubated for 2 sec by fluorescence quenching analysis
[2] = target: T2, Anoctamin-1 (Homo sapiens) (UniProt Q5XXA6); test: Inhibition of TMEM16A (unknown origin)
T2 sequence (whole entry): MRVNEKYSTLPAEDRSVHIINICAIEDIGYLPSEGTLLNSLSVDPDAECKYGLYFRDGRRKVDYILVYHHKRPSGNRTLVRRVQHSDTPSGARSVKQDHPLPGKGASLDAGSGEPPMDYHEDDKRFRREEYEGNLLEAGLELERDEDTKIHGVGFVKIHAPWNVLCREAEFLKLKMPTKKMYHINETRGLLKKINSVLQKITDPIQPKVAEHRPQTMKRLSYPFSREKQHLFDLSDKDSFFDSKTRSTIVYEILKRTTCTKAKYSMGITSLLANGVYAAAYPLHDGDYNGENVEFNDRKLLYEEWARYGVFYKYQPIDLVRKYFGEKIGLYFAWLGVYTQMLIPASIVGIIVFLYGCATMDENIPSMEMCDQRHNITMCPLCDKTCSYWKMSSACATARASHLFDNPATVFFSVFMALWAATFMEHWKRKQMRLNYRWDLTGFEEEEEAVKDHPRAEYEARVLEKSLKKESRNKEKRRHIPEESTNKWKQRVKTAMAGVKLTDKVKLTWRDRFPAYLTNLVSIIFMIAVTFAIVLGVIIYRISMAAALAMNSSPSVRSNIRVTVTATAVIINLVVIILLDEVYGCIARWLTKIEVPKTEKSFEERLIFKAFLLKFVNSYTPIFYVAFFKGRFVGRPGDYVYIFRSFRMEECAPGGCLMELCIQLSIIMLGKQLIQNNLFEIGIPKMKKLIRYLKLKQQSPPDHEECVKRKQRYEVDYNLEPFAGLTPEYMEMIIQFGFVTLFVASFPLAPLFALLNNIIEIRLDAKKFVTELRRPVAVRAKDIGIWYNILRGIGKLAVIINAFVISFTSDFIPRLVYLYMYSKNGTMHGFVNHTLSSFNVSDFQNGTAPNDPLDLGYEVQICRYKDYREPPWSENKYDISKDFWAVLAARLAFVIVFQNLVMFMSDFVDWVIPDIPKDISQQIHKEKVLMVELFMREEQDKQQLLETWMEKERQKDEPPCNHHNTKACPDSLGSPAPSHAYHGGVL

Mus musculus = test: In vivo inhibition of PAT1 in intestinal closed-loop CD-1 mouse model assessed as reduction in loop fluid volume in ileum measured for 30 mins; assay type: functional, organism-based
How it was run: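 Mice (wild-type CD1 or homozygous F508del CF, 10-16 wk, both sexes) fasted 24 h with free access to 5% dextrose water. Under isoflurane at 36-38 °C, 2-3 ileal loops (2-3 cm) were tied off and injected with 100 µL PBS pH 7.4 containing 30 µM inhibitor, 10 µM tenapanor or 0.1% DMSO vehicle. Loops removed at 0 or 30 min in separate mice; length and weight measured for fluid absorption. One-way ANOVA with Newman-Keuls.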

Chain of Solute carrier family 26 member 6 (Mus musculus) (Q8CIW6 whole entry, looked up): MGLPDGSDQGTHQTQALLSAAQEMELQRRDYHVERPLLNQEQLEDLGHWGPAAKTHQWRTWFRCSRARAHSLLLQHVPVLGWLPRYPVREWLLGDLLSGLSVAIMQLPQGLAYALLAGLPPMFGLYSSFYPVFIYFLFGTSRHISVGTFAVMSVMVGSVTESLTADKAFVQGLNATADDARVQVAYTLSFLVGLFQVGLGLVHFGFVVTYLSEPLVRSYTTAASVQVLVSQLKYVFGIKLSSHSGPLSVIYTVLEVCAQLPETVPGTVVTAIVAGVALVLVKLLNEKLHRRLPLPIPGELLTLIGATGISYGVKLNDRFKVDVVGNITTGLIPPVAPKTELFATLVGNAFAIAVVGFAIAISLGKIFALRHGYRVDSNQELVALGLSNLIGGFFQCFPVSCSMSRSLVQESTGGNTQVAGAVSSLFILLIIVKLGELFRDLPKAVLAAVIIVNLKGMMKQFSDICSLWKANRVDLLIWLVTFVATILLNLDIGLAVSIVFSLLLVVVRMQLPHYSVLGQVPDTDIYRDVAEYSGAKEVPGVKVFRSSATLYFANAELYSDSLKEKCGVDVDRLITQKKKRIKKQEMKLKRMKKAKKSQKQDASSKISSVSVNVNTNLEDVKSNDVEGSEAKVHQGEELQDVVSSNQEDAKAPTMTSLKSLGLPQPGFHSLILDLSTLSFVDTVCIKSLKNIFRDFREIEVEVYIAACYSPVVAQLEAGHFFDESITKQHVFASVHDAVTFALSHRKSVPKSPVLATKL

inhibition (Pendrin (Homo sapiens)): inactive | IC50 [1]: 1000 nM | inhibition [2]: inactive
Compound: CCOC(=O)c1nc(N(C)Cc2ccccc2)c2c(C)noc2n1
inhibition (Mus musculus): Active
